Measured values published in ChEMBL document CHEMBL4376860, “Discovery of Novel Dual Poly(ADP-ribose)polymerase and Phosphoinositide 3-Kinase Inhibitors as a Promising Strategy for Cancer Therapy” (J Med Chem, 2020).
pIC50: −log10 of the molar value. The source made the active and inactive calls. The calls are words filed in the database; no cut-off is given here.

How the values were obtained:
MDA-MB-468 [1] = experiment: Inhibition of PI3K in human MDA-MB-468 cells assessed as reduction in BRCA2 mRNA level at 1 uM by Trizol reagent-based RT-PCR analysis; type: cell-based
Summary of the method: (§1)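 Total RNA from treated MDA-MB-468 cells extracted with TRIzol. BRCA1 or BRCA2 mRNA quantified by real-time PCR with GAPDH as internal control. Results given as fold change relative to the internal control. Mean ± SD of three independent experiments.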

Jurkat = experiment: Antiproliferative activity against human Jurkat cells measured after 7 days by Celltiter-glo assay; type: functional, cell-based; details: 168 h
Summary of the method: (§2)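 Cells maintained in RPMI1640 with 10% FBS at 37 °C, 5% CO2. Seeded the day before dosing, grown 12 h, then exposed to graded compound concentrations for 7 days. CellTiter-Glo reagent added, 10 min at room temperature, luminescence read. Inhibition % = (1-(RLU compound - RLU blank)/(RLU DMSO - RLU blank))×100. IC50 from nonlinear regression, normalized dose-response fit.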

MDA-MB-468 [2] = experiment: Induction of apoptosis in human MDA-MB-468 cells assessed as late apoptotic cells at 1 uM measured after 72 hrs by Annexin V-FITC/propidium iodide staining based flow cytometry (reference value: 0.78%); type: functional
MDA-MB-468 [3] = experiment: Antitumor activity against human MDA-MB-468 cells xenografted in BALB/c mouse assessed as tumor growth inhibition at 50 mg/kg, ip administered every 2 days for 34 days and measured at 2 days interval during compound dosing relative to control; type: functional; details: MDA-MB-468, ip, read-out: TGI
MDA-MB-468 [4] = experiment: Inhibition of PI3K in human MDA-MB-468 cells assessed as reduction in RAD51 foci formation at 1 uM measured after 72 hrs by DAPI staining based immunofluorescence microscopic analysis; type: cell-based
Summary of the method: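 RAD51 foci in MDA-MB-468 cells on coverslips after 72 h drug exposure. Cells fixed (3% formaldehyde), permeabilized (0.1% Triton X-100), blocked in 10% FBS/PBS, incubated overnight at 4 °C with rabbit anti-RAD51 polyclonal, then secondary antibody plus DAPI. Foci and percent positive cells (>5 foci per cell) counted from about 200 cells. Mean ± SD of three independent experiments.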

HCC1937 = experiment: Antiproliferative activity against human HCC1937 cells measured after 7 days by Celltiter-glo assay; type: functional, cell-based; details: HCC1937, 168 h; summary of the method: as §2
A2780 [5] = experiment: Antiproliferative activity against human A2780 cells measured after 7 days by Celltiter-glo assay; type: functional, cell-based; details: A2780, 168 h; summary of the method: as §2
BXPC-3 = experiment: Antiproliferative activity against human BxPC3 cells measured after 7 days by Celltiter-glo assay; type: functional, cell-based; details: BXPC-3, 168 h; summary of the method: as §2
MDA-MB-468 [6] = experiment: Potency index, ratio of BKM120 IC50 to test compound IC50 for antiproliferative activity against human MDA-MB-468 cells; type: functional
SW-620 = experiment: Antiproliferative activity against human SW620 cells measured after 7 days by Celltiter-glo assay; type: functional, cell-based; details: SW-620, 168 h; summary of the method: as §2
MDA-MB-468 [7] = experiment: Induction of apoptosis in human MDA-MB-468 cells assessed as viable cells at 1 uM measured after 72 hrs by Annexin V-FITC/propidium iodide staining based flow cytometry (reference value: 95.2%); type: functional; details: MDA-MB-468, 72 h, read-out: Activity
CAKI-1 = experiment: Antiproliferative activity against human CAKI-1 cells measured after 7 days by Celltiter-glo assay; type: functional, cell-based; details: CAKI-1, 168 h; summary of the method: as §2
MDA-MB-468 [8] = experiment: Induction of apoptosis in human MDA-MB-468 cells assessed as necrotic cells at 1 uM measured after 72 hrs by Annexin V-FITC/propidium iodide staining based flow cytometry (reference value: 0.13%); type: functional
MDA-MB-468 [9] = experiment: Antiproliferative activity against human MDA-MB-468 cells measured after 7 days by Celltiter-glo assay; type: functional, cell-based; details: MDA-MB-468, 168 h; summary of the method: as §2
MDA-MB-468 [10] = experiment: Inhibition of PI3K in human MDA-MB-468 cells assessed as reduction in BRCA1 mRNA level at 1 uM by Trizol reagent-based RT-PCR analysis; type: cell-based; summary of the method: as §1
DU-145 [11] = experiment: Antiproliferative activity against human DU145 cells measured after 7 days by Celltiter-glo assay; type: functional, cell-based; details: DU-145, 168 h; summary of the method: as §2
MDA-MB-231 = experiment: Antiproliferative activity against human MDA-MB-231 cells measured after 7 days by Celltiter-glo assay; type: functional, cell-based; details: MDA-MB-231, 168 h; summary of the method: as §2
MDA-MB-468 [12] = experiment: Induction of apoptosis in human MDA-MB-468 cells assessed as early apoptotic cells at 1 uM measured after 72 hrs by Annexin V-FITC/propidium iodide staining based flow cytometry (reference value: 3.88%); type: functional
MDA-MB-468 [13] = experiment: Induction of DNA damage in human MDA-MB-468 cells at 1 uM measured after 72 hrs by comet assay; type: functional, cell-based
Summary of the method: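 MDA-MB-468 cells treated for 72 h, harvested and run in a neutral comet assay. Ethidium bromide staining after electrophoresis. About 200 cell images per group analysed with CASP. DNA damage scored as tail intensity (percentage DNA in tail) and olive tail moment. Mean ± SD of three independent experiments.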

Ramos = experiment: Antiproliferative activity against human Ramos cells measured after 7 days by Celltiter-glo assay; type: functional, cell-based; details: 168 h; summary of the method: as §2
Mus musculus = experiment: In vivo activation of ETS1 in BALB/c mouse xenografted with human MDA-MB-468 cells assessed as increase in ETS1 phosphorylation at Thr38 residue at 50 mg/kg, ip administered every 2 days for 34 days measured post-last dose by Western blot analysis; type: functional, organism-based
HCT-116 = experiment: Antiproliferative activity against human HCT116 cells measured after 7 days by Celltiter-glo assay; type: functional, cell-based; details: HCT-116, 168 h; summary of the method: as §2
A549 [14] = experiment: Antiproliferative activity against human A549 cells measured after 7 days by Celltiter-glo assay; type: functional, cell-based; details: A549, 168 h; summary of the method: as §2
[15] = target: Phosphatidylinositol 4,5-bisphosphate 3-kinase catalytic subunit alpha isoform (Homo sapiens, UniProt P42336); experiment: Inhibition of PI3Kalpha (unknown origin) using PIP2 as substrate measured after 1 hr by ADP-glo plus luminescence assay
[16] = target: Poly [ADP-ribose] polymerase 2 (Homo sapiens, UniProt Q9UGN5); experiment: Inhibition of recombinant human PARP2 using histone as substrate after 1 hr in presence of biotinylated NAD+ by ELISA
A549 [17] = experiment: cells; details: Homo sapiens, A549, 168 h, read-out: pIC50 (converted)
MDA-MB-468 [18] = experiment: cells; details: Homo sapiens, MDA-MB-468, 168 h, read-out: pIC50 (converted)
MDA-MB-468 [19] = experiment: Induction of apoptosis in human MDA-MB-468 cells assessed as late apoptotic cells at 1 uM measured after 72 hrs in presence of PARP inhibitor olaparib by Annexin V-FITC/propidium iodide staining based flow cytometry (reference value: 0.78%); type: functional
A2780 [20] = experiment: cells; details: Homo sapiens, A2780, 168 h, read-out: pIC50 (converted)
DU-145 [21] = experiment: cells; details: Homo sapiens, DU-145, 168 h, read-out: pIC50 (converted)

Sequence of Poly [ADP-ribose] polymerase 2 (Q9UGN5 whole entry): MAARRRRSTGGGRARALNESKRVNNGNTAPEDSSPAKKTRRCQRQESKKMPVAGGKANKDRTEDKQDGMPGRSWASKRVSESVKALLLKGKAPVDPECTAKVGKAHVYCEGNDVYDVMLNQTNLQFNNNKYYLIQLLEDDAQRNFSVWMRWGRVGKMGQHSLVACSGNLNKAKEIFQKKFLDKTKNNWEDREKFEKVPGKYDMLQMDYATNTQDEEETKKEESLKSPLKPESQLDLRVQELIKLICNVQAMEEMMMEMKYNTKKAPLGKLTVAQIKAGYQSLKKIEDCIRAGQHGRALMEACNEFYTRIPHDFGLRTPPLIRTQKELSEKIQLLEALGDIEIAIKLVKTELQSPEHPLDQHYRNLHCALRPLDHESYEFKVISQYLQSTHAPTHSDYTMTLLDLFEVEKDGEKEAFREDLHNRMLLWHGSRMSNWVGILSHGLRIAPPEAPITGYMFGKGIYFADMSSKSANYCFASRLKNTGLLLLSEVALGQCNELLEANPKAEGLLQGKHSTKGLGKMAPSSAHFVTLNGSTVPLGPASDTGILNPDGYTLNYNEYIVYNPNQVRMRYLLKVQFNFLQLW
Sequence of Phosphatidylinositol 4,5-bisphosphate 3-kinase catalytic subunit alpha isoform (P42336 whole entry, canonical isoform): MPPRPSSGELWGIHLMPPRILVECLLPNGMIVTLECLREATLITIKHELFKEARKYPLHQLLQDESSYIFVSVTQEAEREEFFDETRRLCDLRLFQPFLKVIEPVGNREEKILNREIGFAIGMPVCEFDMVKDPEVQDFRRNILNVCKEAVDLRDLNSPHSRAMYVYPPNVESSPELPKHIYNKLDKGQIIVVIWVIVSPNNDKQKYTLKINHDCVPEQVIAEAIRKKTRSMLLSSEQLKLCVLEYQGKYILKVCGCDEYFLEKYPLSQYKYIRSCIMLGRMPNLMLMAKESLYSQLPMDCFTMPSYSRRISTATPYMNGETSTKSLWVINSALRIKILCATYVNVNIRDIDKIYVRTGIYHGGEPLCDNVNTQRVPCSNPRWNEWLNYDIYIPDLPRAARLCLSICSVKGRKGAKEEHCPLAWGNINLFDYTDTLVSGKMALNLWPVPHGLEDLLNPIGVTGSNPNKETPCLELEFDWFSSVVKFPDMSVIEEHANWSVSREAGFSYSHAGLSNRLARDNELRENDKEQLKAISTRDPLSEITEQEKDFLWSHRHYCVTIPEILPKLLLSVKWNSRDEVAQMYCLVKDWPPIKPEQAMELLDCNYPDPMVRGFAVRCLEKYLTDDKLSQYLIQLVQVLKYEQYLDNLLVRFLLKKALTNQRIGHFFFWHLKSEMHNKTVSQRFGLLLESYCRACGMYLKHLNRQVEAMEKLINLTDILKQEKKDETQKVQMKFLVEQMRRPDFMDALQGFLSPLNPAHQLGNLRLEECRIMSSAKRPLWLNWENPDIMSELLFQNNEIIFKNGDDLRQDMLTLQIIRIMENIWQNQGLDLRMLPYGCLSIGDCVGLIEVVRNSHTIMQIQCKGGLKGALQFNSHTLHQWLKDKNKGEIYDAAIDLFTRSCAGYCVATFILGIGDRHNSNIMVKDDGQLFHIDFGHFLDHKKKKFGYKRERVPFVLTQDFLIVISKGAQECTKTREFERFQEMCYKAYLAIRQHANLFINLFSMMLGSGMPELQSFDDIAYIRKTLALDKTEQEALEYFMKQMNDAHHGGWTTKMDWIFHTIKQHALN

SMILES	inhibition (MDA-MB-468 [1])	pIC50 (Jurkat)	Activity (MDA-MB-468 [2]) [%]	inhibition (MDA-MB-468 [4])	pIC50 (HCC1937)	pIC50 (A2780 [5])	pIC50 (BXPC-3)	pIC50 (SW-620)	viability at 1 µM (MDA-MB-468 [7]) [%]	pIC50 (CAKI-1)	Activity (MDA-MB-468 [8]) [%]	pIC50 (MDA-MB-468 [9])	inhibition (MDA-MB-468 [10])	pIC50 (DU-145 [11])	pIC50 (MDA-MB-231)	Activity (MDA-MB-468 [12]) [%]	Activity (MDA-MB-468 [13])	pIC50 (Ramos)	pIC50 (HCT-116)	pIC50 (A549 [14])	further results
Nc1cc(C(F)(F)F)c(-c2nc3c(c(N4CCOCC4)n2)CCN(C(=O)c2cc(Cc4n[nH]c(=O)c5ccccc45)ccc2F)C3)cn1	Active	6.03	21	Active	5.98	6.40	5.97	5.55	55.7	6.02	1.44	6.01	Active	6.05	6.00	21.9	Active	5.97	6.06	6.27	inhibition in vivo at 50 mg/kg (MDA-MB-468 [3]): 73.4%; Ratio IC50 (MDA-MB-468 [6]): >=4; Activity (Mus musculus): Active; pIC50 [15]: 8.25; pIC50 [16]: 8.44
Nc1cc(C(F)(F)F)c(-c2cc(N3CCOCC3)nc(N3CCOCC3)n2)cn1 [BUPARLISIB]	Active	5.85	1.82	Active	5.20	6.38	5.39	5.29	91.9	5.56	0.16	5.40	Active	5.42	5.22	6.13	Active	5.44	5.44	5.77	IC50 (A549 [17]): 646 nM; IC50 (MDA-MB-468 [18]): 1290 nM; Activity (MDA-MB-468 [19]): 7.84%; IC50 (A2780 [20]): 347 nM; IC50 (DU-145 [21]): 1170 nM
